Screens from PubChem BioAssay.
Most compounds without a hit are left out; they make up all but 1.8% or so of the library.
APJ ag: APJ receptor agonism. activation, % at 20 µM. 0.11% of 330,000 active. AID 2520. P35414. CHO-K1 APJ PathHunter beta-arrestin, luminescence; 0% DMSO wells, 100% apelin;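 active = activation more than six SD over the plate average, tested at 20 µM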;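 note: 0% = DMSO alone and 100% = apelin-13 at 10 nM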
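Assay system: CHO-K1 APJ beta-arrestin complementation cell line / Compound: single test compound dose, 20 µM final, 1% DMSO / Times: overnight seeding, 90 min compound at 25 °C, 1 h detection / Technique: beta-gal luminescence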
Beta2AR agonist: activates human beta-2 adrenergic receptor causing internalization; P07550; Am2.2-beta2AR cells, FAP receptor internalization, flow cytometry; response, % (concentration not given with the values); 0.43% of 340,000 active; AID 504454;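 active = response above a set limit, near 3 SD of response in nonfluorescent compounds, cut at about 42% in these data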
CXCR6 block: blocks human CXCR6 beta-arrestin recruitment | O00574 | CHO-K1 PathHunter CXCR6 beta-arrestin, luminescence | inhibition, % at 20 µM | 0.36% of 360,000 active | AID 602244; in the data active = inhibition above about 34%, passing the limit was not always enough;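 note: antagonist mode with CXCL16 agonist at 10 nM final; 0% = 10 nM CXCL16 with DMSO and 100% = unstimulated wells without agonist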
EBI2 block: antagonists of human EBI2 receptor; P32249; EBI2 beta-arrestin recruitment, luminescence, 7a,25-OHC stimulated; inhibition, % at 5 µM; 0.81% of 360,000 active; in the data active = inhibition above about 38%;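 note: enzyme fragment complementation signal reports receptor beta-arrestin coupling in cells; 0% = agonist plus DMSO wells and 100% = wells without agonist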
CCR6 antag: CCR6 (human) receptor antagonism; P51684; CHO-K1 CCR6 PathHunter beta-arrestin, luminescence, CCL20-stimulated; inhibition, % at 20 µM; 0.49% of 340,000 active;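 active = compounds whose inhibition of the agonist-driven luminescence signal at 20 µM reaches about 50%, limit read from the data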;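 note: cells stimulated with CCL20 at 14 nM final; plate controls were DMSO with CCL20 for no effect and DMSO without agonist for full effect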
Target sequence (P51684 whole entry, looked up): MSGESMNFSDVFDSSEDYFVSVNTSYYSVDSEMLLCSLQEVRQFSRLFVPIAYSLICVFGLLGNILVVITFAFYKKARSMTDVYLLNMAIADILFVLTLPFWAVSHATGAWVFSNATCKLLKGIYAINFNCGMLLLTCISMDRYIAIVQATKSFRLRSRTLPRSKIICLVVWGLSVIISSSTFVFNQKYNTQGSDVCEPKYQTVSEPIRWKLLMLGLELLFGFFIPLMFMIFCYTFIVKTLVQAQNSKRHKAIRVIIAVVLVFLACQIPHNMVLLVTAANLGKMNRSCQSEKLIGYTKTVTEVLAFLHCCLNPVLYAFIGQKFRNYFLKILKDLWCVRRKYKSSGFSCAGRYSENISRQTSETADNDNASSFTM
APJ antag: antagonists of human APJ apelin receptor. inhibition, % at 20 µM. 0.32% of 330,000 active. CHO-K1 APJ beta-arrestin complementation, luminescence. P35414;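 active = inhibition above about 40% at 20 µM, limit read from the data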;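 note: cells challenged with 10 nM apelin-13 agonist together with compound; plate controls were apelin-13 plus DMSO wells for no effect and DMSO wells lacking apelin-13 for full effect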
* = called active by the depositor; · = no result given.

SMILES | APJ ag | Beta2AR agonist | CXCR6 block | EBI2 block | CCR6 antag | APJ antag
CCN(CC)CCCN=C1N[C@@H](c2cccc(F)c2)C(C(=O)OC)=C(C)N1Cc1ccccc1 | 0 | 66* | 10 | -7 | 2 | 21
CCOC(=O)C1=C(C)N(c2ccccc2)C(=O)/C1=C\c1cccs1 | -2 | 91* | 7 | -11 | 25 | 2
Cc1ccc(NC(=C(C#N)C#N)c2ccccc2)cc1 | · | · | -8 | 0 | · | ·
CN1CCN(C(=O)c2ccc(Cc3cn(C)c4ccccc34)nc2)CC1 | · | · | 5 | -10 | · | ·
Fc1cccc(Cc2c(-c3ccc(Cl)cc3)nc3ccc(Br)cn23)c1 | · | · | 10 | 31 | · | ·
N#C/C(=C(/O)c1ccc([N+](=O)[O-])s1)c1nc2ccccc2[nH]1 | 1 | 16 | 33 | 20 | 63* | 18
O=c1c2ccccc2n2c(-c3ccc(F)cc3)nnc2n1Cc1ccccc1 | 2 | -7 | 7 | -6 | 2 | 3
O=C(O)c1ccccc1NS(=O)(=O)c1cccc(-n2sc3ccccc3c2=O)c1 | 2 | -4 | -18 | 96* | -36 | -34
Cc1ccc2nc(-c3cccc(NC(=O)c4ccc5c(c4)OCCO5)c3)oc2c1 | 2 | 21 | 2 | -5 | -18 | 4
Cc1cc(C)c2c(=N)c3ccccc3n(CCCCCCCCn3c4ccccc4c(=N)c4c(C)cc(C)nc43)c2n1 | · | 63* | 40* | 14 | 107* | ·
NC(c1ccc(F)c(F)c1)c1nc(-c2cc(F)cc(F)c2)cs1 (configuration not stated) | · | · | 6 | 3 | · | ·
Cc1ccc(-c2nnc(N3CCN(C(=O)CN4C(=O)c5ccccc5C4=O)CC3)c3ccccc23)cc1 | 6 | -6 | -3 | 1 | 6 | -14
O=c1cc(N=Nc2ccc(Cl)cc2)[nH]c(=O)[nH]1 | · | 51* | -14 | -2 | -7 | ·
O=c1cc(-c2ccc(Cl)cc2)oc(=O)[nH]1 | 2 | 5 | -2 | 1 | -8 | -12
COc1cc(-c2noc(C)c2C(=O)NCCc2ccccc2)cc(OC)c1OC | -3 | 2 | 10 | 4 | 15 | 13
O=C(N/N=C/c1cc([N+](=O)[O-])ccc1O)c1ccc2c(c1)OCCO2 | -1 | 14 | 6 | 76* | 33 | 6
CC(C)NS(=O)(=O)c1ccc(OCC(=O)Nc2ccc3c(c2)OCO3)c(Cl)c1 | -4 | 7 | 1 | 1 | 13 | -9
O=C1/C(=C/c2ccncc2)CCC/C1=C\c1ccncc1 | · | 47* | 22 | 0 | 35 | ·
COc1cc([N+](=O)[O-])c2ncsc2c1 | 3 | 2 | -5 | -9 | -2 | 6
COc1cc(/C=C(\C#N)c2nc3ccc(C)cc3[nH]2)cc([N+](=O)[O-])c1O | · | 9 | 24 | 9 | 51* | ·
O=C(Cn1cc([N+](=O)[O-])cn1)N1N=C(C(F)F)CC1(O)C(F)F (configuration not stated) | 0 | 4 | 3 | -2 | -1 | 18
Cc1cccc(Cn2c(=O)n(Cc3ccco3)c(=O)c3ccccc32)c1 | -2 | -4 | 14 | 61* | 33 | 14
O=C(Cn1c(=O)cnc2ccccc21)Nc1cccc(S(=O)(=O)N2CCCCC2)c1 | -2 | 17 | 2 | 0 | 9 | -3
COc1ccc(N2C(=O)CC(Sc3n[nH]c(-c4cccc(C)c4)n3)C2=O)cc1 (configuration not stated) | -1 | 3 | -1 | 6 | 4 | 4
COc1ccc2o/c(=N\O)c(C(=O)Nc3ccccc3OC)cc2c1 | 5 | 53* | -17 | 2 | -19 | -40
SMILES | APJ ag | Beta2AR agonist | CXCR6 block | EBI2 block | CCR6 antag | APJ antag
CCOC(=O)C1CCN(c2nc3ccccc3nc2C(C#N)C(=O)OCCOC)CC1 (configuration not stated) | -5 | 2 | 13 | 22 | 27 | 18
COc1ncnc2c1oc1nc(C(C)C)c3c(c12)CC(C)(C)OC3 | -6 | -21 | -1 | -2 | 3 | 2
CCN(CC)c1ccc(/C=C(/C#N)c2nc3ccc(C)cc3[nH]2)c(OC(C)C)c1 | -6 | -374 | 22 | 35 | 52* | 27
CCOC(=O)c1c(N)sc(N)c1C(=O)OCC | -12 | 4 | 17 | 12 | 23 | 61*
CSCCC(C(=O)NC(C)(C)C)n1c(-c2ccc3c(c2)OCO3)nc2ccccc21 (configuration not stated) | · | · | · | 4 | · | ·
O=C(O)c1ccccc1C(=O)c1cccc2c(Br)cccc12 | · | 3 | 6 | -11 | 2 | ·
CN(C)c1nc(Oc2ccc(N)cc2)nc(N(C)C)n1 | -5 | 77* | -13 | -5 | 0 | 8
CCCCn1c(N)c(N(CC(C)C)C(=O)C2CCN(S(=O)(=O)c3ccc(Cl)cc3)CC2)c(=O)[nH]c1=O | 13 | 2 | -19 | -7 | 5 | -9
COC(=O)c1cc(=O)n(Cc2ccco2)c(=Nc2ccc(F)c(Cl)c2)s1 | 0 | 33 | 8 | 55* | 11 | 26
COc1ccc(NC2=C(NCCO)C(=O)c3ccccc3C2=O)cc1 | 1 | 66* | 11 | -14 | 17 | -5
COc1ccc(C(=O)NC(=S)Nc2ccccc2N2CCCCC2)cc1[N+](=O)[O-] | 4 | -8 | 24 | 28 | 72* | 8
Cc1cccc(C2(c3cccc(C)c3)OC(=O)c3ccccc32)c1 | -5 | -6 | 21 | 7 | 26 | 5
CCN(C(=S)Nc1ccc(OC(F)F)cc1)C1CCCCC1 | -4 | -5 | -8 | 47* | 8 | 0
CN=c1scc(C)n1/N=C/c1ccc(O)c(O)c1O | 4 | 69* | 5 | 1 | 16 | -18
Cc1ccc(NC(=O)Nc2nnc(Cc3ccc([N+](=O)[O-])cc3)s2)cc1 | 3 | 3 | -1 | -10 | 62* | -14
CC(=O)Nc1ccc(Nc2c3c4c(cccc4n(C)c2=O)C(=O)c2ccccc2-3)cc1 | -1 | -16 | 26 | 13 | 52* | 21
COc1ccc2sc(-c3ccc(SC)cc3)c(-c3ccc(O)cc3)c2c1 | -2 | 53* | 2 | 9 | 24 | 3
Cc1noc(C)c1C(=O)N1CCC1(C)C(=O)NS(=O)(=O)c1cccc(OC(F)F)c1 (configuration not stated) | · | · | 10 | -4 | · | ·
COc1ccc(N(Cc2ccccc2)S(=O)(=O)c2cccc(C(=O)NCC3CCCO3)c2)cc1 (configuration not stated) | -3 | 17 | 3 | 7 | 18 | 2
CCOC(=O)C1=C(O)/C(=C/c2cn(CC(=O)NCC3CCCO3)c3ccccc23)SC1=Nc1ccc(C)cc1 (configuration not stated) | -11 | 10 | 12 | 49* | 16 | 17
